Compound activity as filed in PubChem BioAssay.
An excerpt weighted towards active compounds, which were near 1.5% of everything screened.
HCV NS3 hel inh – inhibitors of HCV NS3 helicase, primary screen, biochemical, Cy5 molecular beacon fluorescence. Hepatitis C virus NS3 helicase. NS3 helicase DNA unwinding. inhibition, % at 10.9 µM. 0.56% of 290,000 active. AID 1800, 2009;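 active = inhibition above the mean of all tested compounds plus 3 SD, set per campaign, cut at about 35% in these data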;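 also: 0% = DMSO wells and 100% = thioflavine S control wells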
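assay system = NS3 helicase fragment of HCV | buffer or medium = MOPS pH 6.5, MgCl2, DTT, Tween20, BSA | timing = 60 min unwinding reaction at 25 °C after ATP addition | signal = Cy5 beacon fluorescence read at start and 1 h | read-out basis = % inhibition of unwinding | control set = low DMSO, high thioflavine S at 110 µM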
Casp6 inh – human caspase-6 inhibitors, primary screen, biochemical, VEID-R110 fluorescence, single point, set 2. P55212. purified caspase-6, Z-VEID-R110 cleavage fluorescence. inhibition, % at 12.5 µM. 0.53% of 350,000 active. AID 686996, 2013;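 active = mean inhibition across replicates at least about 35%, with every replicate also reaching that limit, limit read from the data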;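 also: 0% = median of neutral control wells and 100% = no fluorescence left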
DNMT1 block – human DNMT1 methyltransferase inhibitors, primary screen, biochemical, molecular beacon, fluorescence, HinP1I cleavage, uHTS; AID 588458, 2011; 0.83% of 360,000 active; DNA (cytosine-5)-methyltransferase 1 (Homo sapiens), P26358; inhibition (reported as % activation of signal), % at 10 µM
NSD2 HMT inh – NSD2 histone methyltransferase inhibitors, primary screen, biochemical, AlphaScreen, single concentration, set 2 | Histone-lysine N-methyltransferase NSD2 (Homo sapiens), O96028 | AID 743445, 2014 | 0.54% of 310,000 active | inhibition, % at 12.5 µM | NSD2 peptide methylation, 120 min
AlphaScreen art – AlphaScreen signal interference with preloaded methylated product, dose response, artefact control for NSD2 inhibitor project, biochemical, cherry-picked samples | shares compounds with NSD2 HMT inh | AC35, µM (doses to about 10 µM), for the others: at the top dose activity change, negative = signal loss | AlphaScreen artifact counterscreen, preloaded methylated H4 peptide | 9.4% of 1,500 active; call rule not given here
* = called active by the depositor; / = no result shown. Rule as the data show it, unless noted: active = inhibition above about 50%; inactive = the rest.

SMILES | HCV NS3 hel inh | Casp6 inh | DNMT1 block | NSD2 HMT inh | AlphaScreen art
CCN(CC)C1CCN(c2nc3nonc3nc2NCCOC)C1 (stereo not drawn) | -1 | -2 | 0 | 75* | -2%
COc1ccc(NC(=O)Nc2ccc3c(c2)C(=O)N([C@H](C)CO)C[C@@H](C)[C@@H](CN(C)Cc2ccc(C(=O)O)cc2)OCCCC[C@@H](C)O3)cc1 | / | -2 | / | / | /
CN1CCN(C(=O)C[C@H]2CC[C@@H]3[C@H](COC[C@H](O)CN3Cc3cccc(Cl)c3)O2)CC1 | / | -4 | / | / | /
CN(C)c1cc(Cl)c2nonc2c1N | -8 | 99* | 13 | 104* | 1%
Nc1cccc2cnccc12 | 9 | / | -16 | 107* | -5%
COc1cc(/C=N/n2c(C)nnc2C)cc(OC)c1OC | -4 | / | -2 | 83* | -2%
COCC(=O)Nc1ccc2c(c1)OC[C@@H](C)N(Cc1ccccc1)C[C@H](C)[C@@H](OC)CN(C)C2=O | / | -2 | / | / | /
CNCCCC12CCC(c3ccccc31)c1ccccc12 | -26 | -1 | 1 | 84* | 1%
Cc1ccc(S(=O)(=O)Nc2ccc(Br)cc2C(NCC(=O)O)c2ccccc2)cc1 (stereo not drawn) | -6 | / | 5 | -6 | /
Cc1cccc(NC(=O)c2ccc(NS(=O)(=O)c3cccc4cccnc34)cc2)c1 | / | 0 | -8 | 53* | -5%
O=C(/C=C/c1ccc2c(c1)OCO2)Nc1nc2ccccc2s1 | 11 | / | 39 | 0 | /
CNCc1ccccc1OCc1ccc(F)cc1 | -5 | 2 | 0 | 60* | -4%
COc1ccc(S(=O)(=O)Nc2ccc3c(c2)C(=O)N([C@H](C)CO)C[C@@H](C)[C@@H](CN(C)C(=O)C2CCCCC2)OCCCC[C@H](C)O3)cc1 | / | 0 | / | / | /
CNC[C@@H]1OCCCC[C@@H](C)Oc2ccc(NS(=O)(=O)c3ccccc3)cc2C(=O)N([C@H](C)CO)C[C@@H]1C | / | 0 | / | / | /
O=C(C[C@@H]1CC[C@@H](NC(=O)C2CC2)[C@H](CO)O1)NC1CCC1 | / | 3 | / | / | /
COc1ccc2c3c([nH]c2c1)[C@@H](CO)N(C(=O)Cc1ccccn1)CC31CCN(Cc2ccccn2)CC1 | / | -1 | / | / | /
CSC1=NSC2=NC(=O)/C(=C\c3coc4ccccc4c3=O)C(=N)N12 | 20 | 7 | -1 | 74* | 1%
CCNC(=O)[C@H]1[C@H](CO)[C@H]2Cn3c(ccc(-c4ccccc4F)c3=O)[C@@H]1N2C(=O)CC | / | 3 | / | / | /
COCC(=O)N(C)C[C@@H]1Oc2cc(-c3ccncc3)ccc2S(=O)(=O)N([C@H](C)CO)C[C@H]1C | / | 3 | / | / | /
COc1cc(-c2nnc(COC(=O)c3cc(C)no3)o2)cc(OC)c1OC | 6 | 2 | -3 | -2 | /
COc1ccc(C[C@@H]2CCn3cc(nn3)COC[C@H](C(C)C)NC2=O)cc1 | / | 4 | / | / | /
COc1ccc(C2C(C(=O)c3ccco3)=C(O)C(=O)N2CC2CCCO2)cc1OC (stereo not drawn) | 4 | 10 | -2 | 62* | -6%
O=C(Nc1nccs1)c1ccc2nccnc2c1 | -1 | / | 15 | 125* | -2%
COc1ccc(CCNC(=O)CN2C(=O)C(=O)N(C3CCCC3)C2=O)cc1OC | / | -2 | 1 | 55* | 0%
CCCC(C(=O)NC(C)(C)C)N(CC1CCCO1)C(=O)CNS(=O)(=O)c1ccc(F)cc1 (stereo not drawn) | -4 | -2 | 0 | 83* | -1%
SMILES | HCV NS3 hel inh | Casp6 inh | DNMT1 block | NSD2 HMT inh | AlphaScreen art
Cc1ccc(-n2nc(C(=O)NCc3ccc(C)o3)c3c4ccccc4n(C)c3c2=O)cc1 | -5 | / | 11 | 53* | -5%
Cc1sc2nc[nH]c(=S)c2c1-c1ccccc1 | 15 | 4 | 1 | 86* | -5%
COc1cc2c(oc(=O)c3cc(C)cc(OC)c32)c2c(C3OC(C)C(O)C(C)(O)C3O)ccc(O)c12 (stereo not drawn) | / | 28 | 63* | 86* | -2%
COc1ccc(OCc2cnc(Cl)s2)cc1 | 10 | / | 0 | -1 | /
O=C(C1CCCCC1)N1CC2(C1)[C@H](c1ccccc1)[C@H](CO)N2C(=O)NC1CCCC1 | / | 1 | / | / | /
COCC(=O)Nc1cc(C)cn(Cc2ccccc2Cl)c1=O | 2 | 2 | -4 | -1 | /
